Measured values reported in publication PMC9862713 (Bioorganic & Medicinal Chemistry, 2023).
Values after ≈ are worked out from the molar mass of the structure shown. “Also recorded” adds a separate entry of the source.

Legend:
HEK-293 = test: MTT cell viability / cytotoxicity assay; type: cell-based, Human; conditions: 24 and 48 h, concentrations up to 100 µM
Outline: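 HEK-293 cells kept in DMEM with 2 mM L-glutamine, 10% heat-inactivated FBS and 1% pen/strep at 37 °C, 5% CO2. Seeded at 10,000 cells/well; compound or DMSO vehicle (0.5% final) added 24 h later, 24 or 48 h exposure. MTT 0.5 mg/ml final for 2 h at 37 °C, ethanol solubilisation, A570 (ref 650 nm). Eight serial dilutions in triplicate, sigmoidal dose–response fit; mean ± SD, three independent experiments.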

[1] = Aqueous kinetic solubility in PBS pH 7.4; type: physicochemical; conditions: for solubility kinetic at 24 h: phosphate buffered saline (PBS), pH 7.4, Kinetic solubility Sk
SARS-CoV-2 RdRp = SARS-CoV-2 RdRp (Severe acute respiratory syndrome coronavirus 2, UniProt P0DTD1); test: RdRp enzymatic assay; type: biochemical
[2] = PBS pH 7.4, 25 °C, 24 h, target 250 µM, 2.5 % DMSO

SMILES | Cytotoxicity on HEK-293 (HEK-293) | solubility kinetic at 24 h [1, 2] [µM] | further results
CCCCOc1c(-c2ccc(O)c(O)c2)oc2cc(O)cc(O)c2c1=O [Compound 4] | no cytotoxicity effects; also recorded: did not appear to be cytotoxic |  | 
O=c1c(OCCO)c(-c2ccc(O)c(O)c2)oc2cc(O)cc(O)c12 [Compound 5] | no cytotoxicity effects; also recorded: did not appear to be cytotoxic |  | 
O=c1c(OCCCO)c(-c2ccc(O)c(O)c2)oc2cc(O)cc(O)c12 [Compound 6] | did not appear to be cytotoxic; also recorded: no cytotoxicity |  | Kinetic solubility Sk [1, 2]: 231 µM
O=c1cc(Cc2ccc(O)c(O)c2)oc2cccc(O)c12 [Compound 7] |  |  | Improvement of kinetic solubility ([1]; compared to the hits (luteolin, quercetin)): 3 to 4 fold
CC(c1ccc(O)c(O)c1)c1cc(=O)c2c(O)cccc2o1 (stereo not drawn) [Compound 8] | no cytotoxicity effects; also recorded: did not appear to be cytotoxic |  | 
O=c1cc(C(CCCC(F)(F)F)c2ccc(O)c(O)c2)oc2cccc(O)c12 (stereo not drawn) [Compound 10] |  |  | IC50 against SARS-CoV-2 RdRp (SARS-CoV-2 RdRp; enzymatic assay, 37 °C, 60 min, duplicate): no inhibition
O=c1cc(/C=C/c2ccc(O)c(O)c2)oc2cccc(O)c12 [Compound 12] |  | 1 (≈ 0.296 µg/mL) | 
O=C(Oc1ccc(O)c(O)c1)c1cc(=O)c2c(O)cccc2o1 [Compound 14] |  | 1 (≈ 0.314 µg/mL) | Increase of activity (IC50 ratio) (SARS-CoV-2 RdRp; compared to 12 and 13): about 4 fold
O=C(OCCc1ccc(O)c(O)c1)c1cc(=O)c2c(O)cccc2o1 [Compound 15] |  |  | Drop of potency (IC50 ratio) (SARS-CoV-2 RdRp; compared to the rigid ester 14): 22 fold
O=C(NCCNC(=S)Nc1ccc(O)c(O)c1)c1cc(=O)c2c(O)cccc2o1 [Compound 17] |  | 1 (≈ 0.415 µg/mL) | 
